High-throughput results deposited in PubChem by Broad Institute.
A selection: hits, their analogues and other compounds. The true share with any hit is near 5.9%.
Pf Dd2 growth: P. falciparum Dd2 growth inhibition; activity change, % at 10 µM; 2.3% of 94,000 active; SYBR Green, 72 h; hits give low values; in the data active = activity change below about -80%; inconclusive = no clear call, values can overlap the other calls
IDH1 mut inh: IDH1 R132H (human) inhibition; inhibition, % at 10 µM; 0.18% of 70,000 active; AID 624101; IDH1 R132H reductase, diaphorase/resazurin fluorescence, 60 min; O75874; in the data active = inhibition above about 34%; inconclusive = no clear call, values can overlap the other calls; inactive = below about 11%;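 also: 0% = DMSO and 100% = no enzyme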
GASC1 inh: inhibitors of human demethylase GASC-1 KDM4C; AID 720574; GST-KDM4C 2-372, H3K9me3 peptide, LANCE TR-FRET; inhibition, % at 12.5 µM; 0.15% of 96,000 active;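 active = mean replicate inhibition above about 25%, with at least 55% of replicates also reaching it, limit read from the data, passing the limit was not always enough; inconclusive = only one of those two conditions met; inactive = neither condition met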
Target sequence (Q9H3R0 2-372 limits assumed): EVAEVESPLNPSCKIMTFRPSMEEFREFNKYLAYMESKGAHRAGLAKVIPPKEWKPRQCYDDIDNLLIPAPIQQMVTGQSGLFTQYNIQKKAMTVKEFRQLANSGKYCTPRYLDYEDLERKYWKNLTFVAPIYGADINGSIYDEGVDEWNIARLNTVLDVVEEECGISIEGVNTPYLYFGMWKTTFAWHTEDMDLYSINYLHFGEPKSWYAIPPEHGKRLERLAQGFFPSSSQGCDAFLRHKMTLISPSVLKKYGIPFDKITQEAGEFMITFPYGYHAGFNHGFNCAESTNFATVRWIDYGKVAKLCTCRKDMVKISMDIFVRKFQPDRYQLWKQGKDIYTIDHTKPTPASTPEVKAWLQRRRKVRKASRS
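reagent = H3K9me3 peptide substrate, Fe(II), 2-oxoglutarate | system = GST-tagged GASC-1 (JMJD2C) catalytic fragment, aa 2-372 | amount = enzyme final amount 10 nM | read-out = Fall in 671/618 emission ratio as inhibition | medium = HEPES buffer, pH 7.5, plus ascorbate | schedule = 30 min reaction, 60 min detection, RT | measured by = LANCE TR-FRET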
T cruzi growth-1: inhibitors of T. cruzi proliferation; T. cruzi beta-gal in NIH3T3, GalScreen luminescence, 90 h; inhibition, % at 8.34 µM; 5.9% of 77,000 active; AID 624255;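 active = mean inhibition above about 93%, with at least 55% of replicates each passing it, limit read from the data, passing the limit was not always enough; inconclusive = only one of those two conditions holds; inactive = neither condition holds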
T cruzi growth-2: inhibitors of T. cruzi proliferation | shares compounds with T cruzi growth-1 | T. cruzi beta-gal in NIH3T3, GalScreen luminescence, 90 h | 72% of 5,600 active | inhibition, % at 8.35 µM;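 active = mean replicate inhibition above about 95% and at least 55% of replicates individually reaching it, limit read from the data; inconclusive = only one of the two criteria is met; inactive = neither criterion is met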
T cruzi growth-3: Trypanosoma cruzi proliferation inhibition; inhibition, % at 2.09 µM; shares compounds with T cruzi growth-1; 21% of 5,600 active; T. cruzi beta-gal in NIH3T3, GalScreen luminescence, 90 h;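 active = mean inhibition above about 95%, with at least 55% of replicates also reaching it, limit read from the data; inconclusive = meets just one of the two conditions; inactive = meets neither condition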;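 also: plate controls were neutral control median for no effect and positive control median for full effect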
NIH3T3 tox: kills mouse NIH/3T3 fibroblasts; shares compounds with T cruzi growth-1; NIH/3T3 viability, CellTiter-Glo ATP luminescence, 90 h; cytotoxicity (signal decrease), % at 8.35 µM; 14% of 5,600 active; AID 651742;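 active = mean signal decrease across replicates above about 35% based on untreated-well scatter, with enough replicates individually passing, limit read from the data; inconclusive = no rule stated though some were filed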;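 also: 0% = median of neutral control wells and 100% = median of positive control wells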
3T3 cytotox 2: NIH/3T3 (mouse) viability loss; 56% of 5,600 active; inhibition, % at 24.9 µM; NIH/3T3 viability, CellTiter-Glo ATP luminescence, 90 h; shares compounds with T cruzi growth-1; AID 651744;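 active = mean loss of cell viability signal at or above a set limit, and enough replicates individually reaching it; inconclusive = meets only the mean limit or only the replicate share; inactive = meets neither condition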;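 also: 0% = median of neutral control wells and 100% = median of positive control wells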
An asterisk follows results filed as active; ? = inconclusive; · = not tested or not shown.

SMILES	Pf Dd2 growth	IDH1 mut inh	GASC1 inh	T cruzi growth-1	T cruzi growth-2	T cruzi growth-3	NIH3T3 tox	3T3 cytotox 2
N#Cc1ccc(-c2ccc([C@H]3[C@@H](CO)N4CCCCN(C(=O)Nc5ccc(F)cc5)C[C@H]34)cc2)cc1	-49	·	-1	98*	105*	105*	32	104*
C[C@H](CO)N1C[C@H](C)[C@@H](CN(C)S(=O)(=O)c2ccccc2F)Oc2ncc(/C=C/c3ccccc3)cc2C1=O	-72	0	-4	126*	101*	55	25	26
C[C@H]1CN([C@@H](C)CO)C(=O)Cc2cc(NC(=O)Nc3ccc(C(F)(F)F)cc3)ccc2O[C@H]1CN(C)Cc1ccc(C(=O)Nc2ccccc2N)cc1	-35	·	9	80	·	·	·	·
OC[C@@H]1[C@@H](c2ccc(C#Cc3ccccc3)cc2)[C@H]2CN(Cc3cncnc3)CCCCN12	-32	·	-1	70	·	·	·	·
C[C@@H]1CN([C@H](C)CO)C(=O)c2cccc(NC(=O)c3nc4ccccc4s3)c2O[C@H]1CN(C)Cc1ccc(C(=O)Nc2ccccc2N)cc1	-92*	·	3	104*	108*	77	-12	33*
C[C@@H]1CN([C@H](C)CO)C(=O)CCCn2cc(nn2)CO[C@@H]1CN(C)C(=O)Nc1ccc(N2CCN(C)CC2)cc1	-5	1	2	24	·	·	·	·
CC(C)=CCC[C@H](C)C/C=N/NC(=O)CCCCCCC(=O)O	·	0	·	·	·	·	·	·
CC1CCc2c(sc3nnn(CC(=O)Nc4cc(Cl)ccc4Cl)c(=O)c23)C1 (centres undefined)	·	1	·	·	·	·	·	·
CCCC(=O)n1nc(-c2ccc(Cl)cc2)nc1NCc1ccco1	·	0	·	·	·	·	·	·
COc1ccc(CN(C)C[C@H]2OCCCC[C@H](C)Oc3ccc(NS(=O)(=O)c4ccccc4)cc3C(=O)N([C@@H](C)CO)C[C@H]2C)cc1	-69	·	-1	103*	109*	42	24	90*
COc1ccc2c3c([nH]c2c1)[C@H](CO)N(Cc1ccccn1)CC31CCN(Cc2cccc(F)c2)CC1	-78	·	3	·	·	·	·	·
Cc1cc(C)c(NC(=O)CSc2nnc(-c3ccc(F)cc3)n2C)c(C)c1	·	1	·	·	·	·	·	·
Cc1ccc(S(=O)(=O)Nc2ccc3c(c2)C(=O)N([C@@H](C)CO)C[C@H](C)[C@@H](CN(C)Cc2ccc4c(c2)OCO4)OCCCC[C@@H](C)O3)cc1	-81*	·	-3	98*	102*	55	25	105*
CC=Cc1ccc2n(c1=O)C[C@@H]1[C@@H](CO)[C@H](C(=O)N3CCc4ccccc4C3)N(C(=O)C3CC3)[C@H]21 (mixture of isomers)	·	·	0	107*	69	7	2	12
O=C(C1CCCC1)N1CCCCN2[C@H](CO)[C@@H](c3ccc(C#CC4CC4)cc3)[C@@H]2C1	0	·	·	113*	99*	74	19	17
COC(=O)c1ccccc1NC(=O)CN(C)S(=O)(=O)c1cc(Cl)ccc1Cl	·	0	·	·	·	·	·	·
CO[C@@H]1CN(C)C(=O)c2ccc(NC(=O)NC3CCCCC3)cc2OC[C@@H](C)N(CCc2ccccc2)C[C@H]1C	-79	0	0	118*	110*	51	22	10
CC(C)NC(=O)N1[C@H](C#N)[C@@H](c2ccc(C#CC3CCCC3)cc2)[C@H]1CO	-9	-1	-1	102*	102*	97*	6	37*
COc1cc(Br)cc(/C=N/NC(=O)c2ccc(C(=O)NO)cc2)c1O	·	0	·	·	·	·	·	·
COc1cccc(S(=O)(=O)N(C)C[C@@H]2Oc3ncc(/C=C/c4ccccc4)cc3C(=O)N([C@H](C)CO)C[C@@H]2C)c1	-58	0	-1	106*	105*	73	?	77*
